From ChEMBL document CHEMBL2203005 (Bioorg Med Chem, 2012) come the findings set out here.

Assay [1] addresses NAD(P)H dehydrogenase [quinone] 1 (Mus musculus) (UniProt Q64669). Description: Induction of quinone reductase-1 activity in mouse BPrc1 cells after 48 hrs by MTT assay. Format: cell-based. For orientation: Tetrazolium assays rely on reduction of a dye to a coloured formazan, in cell work by metabolically active cells.
The target is the same in assay [2]. Description: Induction of quinone reductase-1 activity in mouse Hepa-1c1c7 cells assessed as induction ratio after 48 hrs by MTT assay relative to control. Format: cell-based. The essentials:
(§1)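 Hepa 1c1c7 murine hepatoma cells exposed to compound (max 50 μM) for 48 h in 96-well format, then permeabilized with digitonin. QR1 activity read as NADPH-dependent menadiol-mediated MTT reduction to formazan, absorbance 595 nm; crystal violet total-protein assay in parallel. CD = concentration doubling activity, determined only where induction ratio > 2. Three independent experiments in duplicate; 4′-bromoflavone positive control.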

For assay [3] the target is unchanged. Description: Induction of quinone reductase-1 activity in mouse Hepa-1c1c7 cells after 48 hrs by MTT assay. Format: cell-based. The essentials:
as §1

In assay [4] the target is T1, Nitric oxide synthase, inducible (Mus musculus, UniProt P29477).
T1 sequence (P29477 whole entry): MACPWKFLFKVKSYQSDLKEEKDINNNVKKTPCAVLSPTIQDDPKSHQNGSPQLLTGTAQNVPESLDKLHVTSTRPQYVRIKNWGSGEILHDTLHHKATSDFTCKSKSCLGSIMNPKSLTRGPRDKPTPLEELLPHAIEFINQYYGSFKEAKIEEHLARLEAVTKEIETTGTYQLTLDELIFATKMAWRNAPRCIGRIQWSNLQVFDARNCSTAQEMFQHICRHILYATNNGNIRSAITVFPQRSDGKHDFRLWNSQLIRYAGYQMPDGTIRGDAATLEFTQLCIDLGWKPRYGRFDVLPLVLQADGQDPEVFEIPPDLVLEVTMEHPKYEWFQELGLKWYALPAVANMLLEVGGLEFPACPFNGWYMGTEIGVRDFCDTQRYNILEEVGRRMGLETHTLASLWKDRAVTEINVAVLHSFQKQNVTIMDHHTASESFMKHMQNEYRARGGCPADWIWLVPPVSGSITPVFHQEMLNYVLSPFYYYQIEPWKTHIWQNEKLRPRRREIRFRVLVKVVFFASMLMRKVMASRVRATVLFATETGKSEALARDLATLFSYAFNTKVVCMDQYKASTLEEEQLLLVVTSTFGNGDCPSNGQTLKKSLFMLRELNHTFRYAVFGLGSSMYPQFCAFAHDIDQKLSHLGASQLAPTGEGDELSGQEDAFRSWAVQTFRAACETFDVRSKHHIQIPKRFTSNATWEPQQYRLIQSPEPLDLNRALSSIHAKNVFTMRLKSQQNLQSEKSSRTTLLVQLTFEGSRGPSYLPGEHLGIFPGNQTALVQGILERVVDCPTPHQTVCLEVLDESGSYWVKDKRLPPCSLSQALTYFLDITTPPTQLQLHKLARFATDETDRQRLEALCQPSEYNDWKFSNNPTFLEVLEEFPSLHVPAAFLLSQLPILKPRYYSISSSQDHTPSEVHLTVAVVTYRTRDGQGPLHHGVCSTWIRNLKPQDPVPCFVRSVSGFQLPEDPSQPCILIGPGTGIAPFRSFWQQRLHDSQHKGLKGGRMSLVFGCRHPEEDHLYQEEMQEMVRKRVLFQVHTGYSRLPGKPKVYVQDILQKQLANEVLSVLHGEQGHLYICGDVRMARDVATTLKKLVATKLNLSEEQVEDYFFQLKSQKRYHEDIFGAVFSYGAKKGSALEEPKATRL
Description: Inhibition of LPS-induced iNOS activity in mouse RAW 264.7 cells assessed as inhibition of NO production pretreated with compound for 30 mins before LPS challenge after 24 hrs by Griess reagent method. Format: cell-based. Background: The Griess reaction detects nitrite, a stable product of nitric oxide.

The target of assay [5] is T2, Aromatase (Homo sapiens, UniProt P11511).
T2 sequence (P11511 whole entry): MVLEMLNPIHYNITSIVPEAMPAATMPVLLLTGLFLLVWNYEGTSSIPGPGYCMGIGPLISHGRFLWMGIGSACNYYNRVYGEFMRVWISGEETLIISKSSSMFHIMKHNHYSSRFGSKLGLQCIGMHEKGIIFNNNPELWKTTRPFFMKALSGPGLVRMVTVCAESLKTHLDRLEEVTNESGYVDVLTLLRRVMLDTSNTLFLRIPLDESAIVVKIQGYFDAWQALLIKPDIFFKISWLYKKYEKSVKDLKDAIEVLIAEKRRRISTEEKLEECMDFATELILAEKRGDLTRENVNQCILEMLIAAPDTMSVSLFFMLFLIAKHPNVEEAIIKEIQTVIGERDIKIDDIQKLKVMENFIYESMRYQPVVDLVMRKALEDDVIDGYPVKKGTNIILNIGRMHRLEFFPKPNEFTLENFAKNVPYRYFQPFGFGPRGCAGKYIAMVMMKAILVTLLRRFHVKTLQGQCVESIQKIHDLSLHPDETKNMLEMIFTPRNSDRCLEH
The note with it: 0.5 h, read-out: INH.

Assay [6] can be described thus: Inhibition of TNFalpha-induced NF-kappaB activity expressed in HEK293 cells by luciferase reporter gene assay. Format: cell-based. The note with it: Homo sapiens. (Reporter assays use an easily measured gene product as a stand-in for the process of interest.)
Assay [7] concerns the target T2, Aromatase.
Assay [8] concerns the target NAD(P)H dehydrogenase [quinone] 1 (Mus musculus) (UniProt Q64669). Description: Induction of quinone reductase-1 activity in mouse TAOc1BPrc1 cells after 48 hrs by MTT assay. Format: cell-based.
The test system of the next assay is HEK293. Description: Inhibition of TNFalpha-induced NF-kappaB activity expressed in HEK293 cells at 50 uM by luciferase reporter gene assay. Format: cell-based. The note with it: Homo sapiens.
Assay [9] concerns the target T3, Nitric oxide synthase, inducible (Mus musculus) (UniProt P29477).
T3 sequence (whole entry): T1 sequence (P29477 whole entry)
In words: Inhibition of LPS-induced iNOS activity in mouse RAW 264.7 cells assessed as inhibition of NO production at 50 uM pretreated with compound for 30 mins before LPS challenge after 24 hrs by Griess reagent method. Format: cell-based.

NAD(P)H dehydrogenase [quinone] 1 (Mus musculus), sequence (Q64669 whole entry): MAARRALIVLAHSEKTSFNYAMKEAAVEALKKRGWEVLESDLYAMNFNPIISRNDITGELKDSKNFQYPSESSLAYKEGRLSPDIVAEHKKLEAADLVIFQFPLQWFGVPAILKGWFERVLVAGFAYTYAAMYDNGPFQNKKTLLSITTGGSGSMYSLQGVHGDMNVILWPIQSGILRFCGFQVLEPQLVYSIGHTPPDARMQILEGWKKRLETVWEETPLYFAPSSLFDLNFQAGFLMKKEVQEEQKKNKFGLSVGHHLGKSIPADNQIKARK

For the molecule `Fc1ccccc1-c1nsc(-c2ccccc2)n1`, the CD in assay [1] is > 50 µM.

Turning to `Brc1cccc(-c2nc(-c3ccccc3)cs2)c1`, the CD in assay [1] is > 50 µM.

Consider `Cc1ccc(Cl)cc1-c1nsc(-c2ccc(Cl)cc2C)n1`, for which the Ratio in assay [2] amounted to 4.9. Also, the CD in assay [3] is 0.44 µM.

With `COc1cccc(-c2noc(-c3cccc(OC)c3)n2)c1`, in assay [1], the CD was > 50 µM.

In the case of `COc1cccc(-c2nc(-c3ccccc3)cs2)c1`, the IC50 in assay [4] is > 50 µM; in assay [6], 2.7 µM; on Aromatase [7], > 50 µM. Further, the inhibition at 50 µM on Aromatase [5] amounted to 35.5%. In addition, the CD in [1] is > 50 µM.

Take `Clc1cccc(Cl)c1-c1nc(-c2ccccc2)cs1`: the CD in assay [1] is > 50 µM.

With `COc1cccc(-c2csc(-c3cccc(Cl)c3Cl)n2)c1`, the CD in [1] and in assay [3] was > 50 µM each time.

Consider `COc1cccc(-c2csc(-c3cc(OC)ccc3F)n2)c1`, for which the CD in [1] and in [3] was > 50 µM throughout.

Consider `COc1cccc(-c2csc(-c3cccc(Br)c3)n2)c1`, for which the CD in assay [1] and in assay [3] was > 50 µM throughout.

`c1ccc(-c2nsc(-c3ccccc3)n2)cc1`: the half-maximal inhibitory concentration (IC50) is > 50 µM in [4] and 47.7 µM in assay [6]. The inhibition at 50 µM at Aromatase [5] came out at 60.2%. The CD in assay [1] was > 50 µM.

As to `Cc1ccc(Br)cc1-c1nsc(-c2ccc(Br)cc2C)n1`, the Ratio in assay [2] came out at 2.3. For the same molecule, the CD in assay [3] was > 50 µM.

With `CCCCc1ccc(-c2nc(-c3cccc(OC)c3)cs2)cc1`, the CD in [1] and in assay [3] was > 50 µM in each case.

As to `CCCCc1ccc(-c2nc(-c3ccccc3)cs2)cc1`, the CD in assay [1] and in [3] was > 50 µM throughout.

Molecule `Fc1ccccc1-c1nc(-c2ccccc2)ns1` registered a CD in assay [8] of 0.1 µM.

In the case of `COc1cccc(-c2nsc(-c3cccc(OC)c3)n2)c1`, the CD in assay [1] was > 50 µM.

For the molecule `COc1cccc(-c2csc(-c3cccc(OC)c3)n2)c1`, the results for the IC50 (in assay [4]; in [6]; on Aromatase [7]) were > 50 µM, 20.3 µM and > 50 µM, respectively.

On to `COc1cccc(-c2csc(-c3cccc(Cl)c3C)n2)c1`, for which the CD in [1] and in [3] was > 50 µM throughout.

Consider `Fc1ccccc1-c1nsc(-c2ccccc2F)n1`, for which the IC50 (in assay [4]; in assay [6]; against Aromatase [7]) was > 50 µM in each case. Also, the inhibition at 50 µM at Aromatase [5] turned out to be 53.2%. In addition, the inhibition with HEK293 amounted to 40.7%; in assay [9] it was 12.9%.

For the molecule `Cc1c(Cl)cccc1-c1nc(-c2ccccc2)cs1`, in assay [1], the CD was > 50 µM.

`COc1cccc(-c2csc(-c3ccccc3)n2)c1`: the results for the IC50 (in assay [4]; in [6]; against Aromatase [7]) were 45.3 µM, 31.6 µM and > 50 µM, respectively. Further, the inhibition at 50 µM on Aromatase [5] was found to be 27.1%. Further, the inhibition turned out to be 64% in the assay on HEK293 and 62% in [9].

Turning to `FC(F)(F)c1ccccc1-c1nc(-c2ccccc2)cs1`, the CD in assay [1] and in assay [3] was > 50 µM in each case.

Regarding `COc1cccc(-c2csc(-c3cccc(F)c3F)n2)c1`, in assay [1], the CD was > 50 µM.

As to `COc1cccc(-c2csc(-c3cccc(OC)c3F)n2)c1`, the CD in assay [1] and in assay [3] was > 50 µM each time.

On to `Cc1c(Cl)cccc1-c1nsc(-c2cccc(Cl)c2C)n1`, for which the CD in assay [3] was > 50 µM.

Consider `COc1cccc(-c2csc(-c3ccc(C)cc3Br)n2)c1`, for which the CD in assay [1] is > 50 µM.

In the case of `Cc1ccc(-c2nc(-c3ccccc3)cs2)c(Br)c1`, the CD in assay [1] was > 50 µM.

The IC50 is the midpoint of a concentration-inhibition curve.
